Measured values collected from several papers.
Each line is one published result; the experiments were not run side by side.
Target: Platelet-derived growth factor receptor alpha (PDGFRA, Homo sapiens, UniProt P16234)

SMILES	read-out	technique	concentration	remaining binding [%]
COc1ccnn2ncc(-c3ccnc(N(C)C)n3)c12	binding		1 µM	74
CC(C)(C)c1ccc(-c2nc(CBr)nn2-c2cccc(O)c2)cc1	cell-free assay	competition with immobilised ligand	10 µM	83
C[C@H](c1cccc(C#N)c1)n1cc(Cl)cc(C(N)=O)c1=N	cell-free assay	competition with immobilised ligand	1 µM	94
O=C(NCCCN1CCOCC1)c1ccc(Nc2ncc(Cl)c(-c3ccc(Cl)s3)n2)cc1	binding	competition with immobilised ligand	1 µM	10
FC(F)(F)Oc1cccc(-c2cnc3ccc(-c4ccncc4)nn23)c1	cell-free assay	competition with immobilised ligand	5 µM	22
COc1cnc(Nc2cccc(S(N)(=O)=O)c2)nc1N1CCN(c2ccccc2)CC1	binding	competition with immobilised ligand	1 µM	85
CC1=C(C#N)C(c2ccc3c(c2)c(NC(=O)c2ccccc2C)nn3C)C(C#N)=C(C)N1	cell-free assay	competition with immobilised ligand	1 µM	86
CC1CCCN1c1nccc(-c2cnn3ncccc23)n1 (stereo not shown)	binding		1 µM	94
COc1ccc2c(O[C@@H]3C[C@H]4C(=O)N[C@]5(C(=O)O)CC5/C=C\CCCCC[C@H](NC(=O)OC5CCCC5)C(=O)N4C3)cc(-c3csc(NC(=O)C(C)C)n3)nc2c1C (stereo partly shown)	cell-free assay	competition with immobilised ligand	1 µM	84
CN(CCCC(F)(F)F)c1nccc(-c2cnn3ncccc23)n1	binding		1 µM	100
CNC(=O)[C@@H]1CC[C@@H](n2c(-c3ccc4cnccc4c3)nc3ccc(C(=O)NCc4cccc(C(N)=O)c4)cc32)C1	binding	competition with immobilised ligand	1 µM	100
COc1ccc2c(c1)O[C@@H](c1ccc(OC)c(OC)c1)C[C@H]2NC(=O)C1(c2ccc3c(c2)OC(F)(F)O3)CC1	cell-free assay	competition with immobilised ligand	1 µM	78
O=C(NCCCN1CCOCC1)c1ccc(Nc2nccc(-c3cc4ccccc4s3)n2)cc1	binding	competition with immobilised ligand	1 µM	64
O=C(Nc1c[nH]nc1C(=O)NC1CCNCC1)c1cc(F)cc(F)c1	binding	competition with immobilised ligand	1 µM	83
COc1cc(-c2cn(C3CCc4ccccc4N(CC(F)(F)F)C3=O)nn2)ccc1-n1ccc(C)n1 (stereo not shown)	cell-free assay	competition with immobilised ligand	1 µM	88
CN(C)c1nccc(-c2cnc3ncccn23)n1	binding		1 µM	78
Cc1cc(C)c(-n2ccn3nc(-c4cccnc4)cc23)cc1NC(=O)c1cc(C#N)cc(S(F)(F)(F)(F)F)c1	cell-free assay	competition with immobilised ligand	0.1 µM	67.4
C[C@@H]1CN(c2ccc3ncc(-c4ccc5[nH]nc(C6CC6)c5c4)n3n2)C[C@H](C)O1	binding	competition with immobilised ligand	0.5 µM	76
N[C@H]1CCN(c2nccc(-c3cnn4ncccc34)n2)C1	binding		1 µM	90
CS(=O)(=O)c1cc(C2(NC(=O)c3cncc4c3cnn4-c3ccc(F)cc3)CC2)ccn1	cell-free assay	competition with immobilised ligand	1 µM	90
C[C@@H]1CCN(c2nccc(-c3cnn4ncccc34)n2)C1	binding		1 µM	81
CC(C)(O)c1cncc(-c2nc3ccc(F)cc3n2C2CC2)c1	cell-free assay	competition with immobilised ligand	1 µM	100
CN(C)c1nccc(-c2cnn3ncccc23)n1	binding		1 µM	100
Cc1cnc(Nc2ccc(C(=O)N3CCC(N4CCCC4)CC3)cc2)nc1-c1cc2ccccc2s1	binding	competition with immobilised ligand	1 µM	14
C[C@@H](c1ccc(-n2cnc3c(N)ncnc32)cc1)N1CCc2nn(C)c(Cc3ccccc3)c2C1=O	binding	competition with immobilised ligand	0.1 µM	20
